Calls of active or inactive are those of the source. No cut-off for these calls is given here.
How the values were obtained:
[1] = target: T1, Retinoic acid receptor alpha (Homo sapiens) (UniProt P10276); assay: Effect on human Gal4-fused RAR alpha at 10 uM by luciferase reporter gene assay
T1 sequence (whole entry): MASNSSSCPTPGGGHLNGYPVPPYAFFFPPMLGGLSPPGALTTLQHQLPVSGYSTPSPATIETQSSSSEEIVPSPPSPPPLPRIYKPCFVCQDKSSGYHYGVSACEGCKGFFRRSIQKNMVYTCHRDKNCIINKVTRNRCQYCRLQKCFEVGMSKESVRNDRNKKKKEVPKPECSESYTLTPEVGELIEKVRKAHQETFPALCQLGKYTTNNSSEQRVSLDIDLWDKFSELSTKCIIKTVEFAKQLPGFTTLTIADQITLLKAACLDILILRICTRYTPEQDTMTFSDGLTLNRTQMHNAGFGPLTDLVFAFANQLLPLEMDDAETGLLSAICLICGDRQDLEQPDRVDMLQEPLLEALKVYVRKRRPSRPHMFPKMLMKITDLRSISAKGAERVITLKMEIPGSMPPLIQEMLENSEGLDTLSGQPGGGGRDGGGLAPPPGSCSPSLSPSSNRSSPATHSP

Bile acid receptor = target: T2, Bile acid receptor (Homo sapiens, UniProt Q96RI1); assay: Antagonist activity at human FXR expressed in CV-1 cells assessed as inhibition of CDCA-induced transactivation after 24 hrs by luciferase reporter gene assay; type: functional, cell-based
T2 sequence (Q96RI1 whole entry): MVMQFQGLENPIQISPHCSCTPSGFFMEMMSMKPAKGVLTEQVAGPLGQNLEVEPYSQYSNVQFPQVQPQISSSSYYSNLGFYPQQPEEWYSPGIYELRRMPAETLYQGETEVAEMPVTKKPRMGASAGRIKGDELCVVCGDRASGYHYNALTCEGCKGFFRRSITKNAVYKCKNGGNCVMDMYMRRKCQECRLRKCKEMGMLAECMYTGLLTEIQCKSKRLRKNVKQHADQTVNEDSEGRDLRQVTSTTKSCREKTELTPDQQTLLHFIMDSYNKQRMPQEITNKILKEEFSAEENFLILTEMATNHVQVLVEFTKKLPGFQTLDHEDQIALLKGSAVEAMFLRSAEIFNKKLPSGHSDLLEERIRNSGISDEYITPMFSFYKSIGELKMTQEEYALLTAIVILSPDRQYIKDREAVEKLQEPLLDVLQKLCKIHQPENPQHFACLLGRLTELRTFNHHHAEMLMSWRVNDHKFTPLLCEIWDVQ
How it was run: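 CV-1 cells in DMEM with 10% resin-charcoal-stripped FBS, 24 h at 37 °C, 5% CO2, then transiently co-transfected with pCMX-hFXR, CMXβ-GAL and Tk(EcRE)6-LUC. After 24 h, compounds were co-treated with 50 µM CDCA; harvest at 24 h. Luciferase normalized to β-galactosidase. Transfections in triplicate; experiments repeated more than three times.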

[2] = target: T3, Bile acid receptor (Homo sapiens) (UniProt Q96RI1); assay: Binding affinity to human FXR ligand binding domain cell free system assessed as release of co-activator peptide SRC-1 after 1 hr by surface plasmon resonance method
T3 sequence (whole entry): T2 sequence (Q96RI1 whole entry)
How it was run: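 BIAcore SPR: hFXR LBD (4 µM) preincubated 1 h with compound plus 50 µM CDCA, then injected over a sensor chip bearing immobilized SRC-1 co-activator peptide; co-activator peptide binding to the LBD monitored.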

[3] = target: T4, Glucocorticoid receptor (Homo sapiens) (UniProt P04150); assay: Effect on human Gal4-fused GR at 10 uM by luciferase reporter gene assay
T4 sequence (whole entry): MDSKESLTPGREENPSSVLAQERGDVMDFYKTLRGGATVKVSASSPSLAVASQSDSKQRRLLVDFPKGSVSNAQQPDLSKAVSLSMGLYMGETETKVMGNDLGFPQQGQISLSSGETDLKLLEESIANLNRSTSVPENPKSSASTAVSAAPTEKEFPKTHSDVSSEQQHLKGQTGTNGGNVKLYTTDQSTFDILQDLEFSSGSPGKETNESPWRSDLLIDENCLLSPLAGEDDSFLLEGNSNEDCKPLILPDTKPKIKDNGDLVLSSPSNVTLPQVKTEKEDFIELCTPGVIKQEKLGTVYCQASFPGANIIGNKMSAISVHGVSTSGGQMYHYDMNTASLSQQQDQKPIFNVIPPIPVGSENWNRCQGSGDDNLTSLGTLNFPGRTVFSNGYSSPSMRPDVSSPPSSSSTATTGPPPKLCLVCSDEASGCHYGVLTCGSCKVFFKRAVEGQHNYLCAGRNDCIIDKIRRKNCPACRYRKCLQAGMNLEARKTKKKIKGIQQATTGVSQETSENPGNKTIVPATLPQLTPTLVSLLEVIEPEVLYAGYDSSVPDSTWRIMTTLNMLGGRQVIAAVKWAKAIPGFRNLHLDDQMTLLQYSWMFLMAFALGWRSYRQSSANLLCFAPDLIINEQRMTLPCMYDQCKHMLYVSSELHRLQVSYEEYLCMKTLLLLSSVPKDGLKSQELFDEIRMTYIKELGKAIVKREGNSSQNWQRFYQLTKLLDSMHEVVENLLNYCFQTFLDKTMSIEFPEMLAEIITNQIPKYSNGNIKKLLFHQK

[4] = Cytotoxicity against african green monkey CV1 cells by MTT assay; type: cell-based; conditions: Chlorocebus aethiops, CV-1
How it was run: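 CV-1 cells, viability read by MTT; each experiment repeated more than three times.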

In the case of `CC(=O)CC/C=C(\C)C[C@@H]1C=C(CCC=C(C)C)C(=O)O1` [TUBERATOLIDE A], the Activity [1] is reported as “inactive”, the IC50 (Bile acid receptor) is reported as 3.9 µM and the Activity [2] is reported as “Active”. The Activity [3] was “inactive” and the IC50 [4] was greater than 100 µM.
For `CC(C)=CCC/C(=C/CC/C(C)=C/CC[C@@]1(C)C=Cc2cc(O)cc(C)c2O1)C(=O)O` [(S)-SARGACHROMENOL], the Activity [1] was “inactive”, the IC50 (Bile acid receptor) was 17 µM and the Activity [2] was “Active”. The Activity [3] was “inactive” and the IC50 [4] was 56 µM.
In the case of `CC(C)=CCC/C(=C/CC/C(C)=C/CC[C@]1(C)C=Cc2cc(O)cc(C)c2O1)C(=O)O` [(R)-SARGACHROMENOL], the Activity [1] is reported as “inactive”, the IC50 (Bile acid receptor) is reported as 9 µM and the Activity [2] is reported as “Active”. For the same compound, the Activity [3] was “inactive” and the IC50 [4] was 45 µM.
For `CC(C)=CCCC1=C[C@@H](C/C(C)=C/CC/C(C)=C/CC2=CC(=O)C=C(C)C2=O)OC1=O` [YEZOQUINOLIDE], the Activity [1] was “inactive”, the IC50 (Bile acid receptor) was 5.9 µM and the Activity [2] was “Active”. For the same compound, the Activity [3] was “inactive” and the IC50 [4] was 50 µM.
In the case of `CC(C)=CCCC1=C[C@@H](C/C(C)=C/CC[C@@]2(C)C=Cc3cc(O)cc(C)c3O2)OC1=O` [TUBERATOLIDE B], the Activity [1] is reported as “inactive”, the IC50 (Bile acid receptor) is reported as 1.5 µM and the Activity [2] is reported as “Active”. For the same compound, the Activity [3] was “inactive” and the IC50 [4] was 31 µM.
With `CC(C)=CCCC1=C[C@@H](C/C(C)=C/CC[C@]2(C)C=Cc3cc(O)cc(C)c3O2)OC1=O` [2'-EPI-TUBERATOLIDE B] the Activity [1] was “inactive”, the IC50 (Bile acid receptor) was 2.5 µM and the Activity [2] was “Active”. For the same compound, the Activity [3] was “inactive” and the IC50 [4] was 30 µM.
